Test results as given in PMC9073653 (RSC Advances, 2019).

Experiments:
human fibroblasts (HAF) = experiment: SRB cytotoxicity assay, human fibroblasts HAF; assay type: cell-based; conditions: Fibroblast, 96 h, read-out: IC50 HAF
LNCaP cells = experiment: SRB antiproliferative assay, LNCaP; assay type: cell-based; conditions: Homo sapiens, read-out: IC50 LNCaP
In short: (§1)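 AR-positive human prostate cancer line, tested in vitro for antiproliferative activity by sulforhodamine B (SRB) staining, with IC50 as the read-out.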

22RV1 cells = experiment: SRB antiproliferative assay, 22RV1; assay type: cell-based; conditions: Homo sapiens, 22Rv1, read-out: IC50 22RV1
In short: as §1

[1] = system: DU145, PC3 and PC3M cell lines; experiment: SRB antiproliferative assay, CRPC cell lines together; assay type: cell-based, human; conditions: across DU145, PC3 and PC3M
DU145 cells [2] = experiment: Cell cycle analysis by PI staining and flow cytometry; assay type: cell-based, human; conditions: 10 μM, 24 h, control 9.66%
[3] = system: PARP and CL.PARP in DU145 cells; experiment: Western blot of PARP and cleaved PARP; assay type: cell-based, human
DU145 cells [4] = experiment: Transwell migration assay; assay type: cell-based, human; conditions: 10 μM, 24 h
DU145 cells [5] = experiment: Wound healing migration assay; assay type: cell-based, human; conditions: 10 μM, 24 h
DU145 cells [6] = experiment: SRB antiproliferative assay, DU145; assay type: cell-based, human; conditions: in DU145 cells
PC3 cells = experiment: SRB antiproliferative assay, PC3; assay type: cell-based, human; conditions: in PC3 cells

Row | SMILES | IC50 (human fibroblasts (HAF)) [µM] | also measured
1 | CC(C)(C)NC(=O)C[C@H]1Oc2ccccc2C(=O)[C@]1(C)[N+](=O)[O-] [Compound 16] | > 100 | –
2 | CN(C)C(=O)C[C@H]1Oc2ccccc2C(=O)[C@]1(C)[N+](=O)[O-] [Compound 28] | > 100 | –
3 | CNC(=O)C[C@H]1Oc2ccccc2C(=O)[C@]1(C)[N+](=O)[O-] [Compound 12] | > 100 | –
4 | CN(C(=O)C[C@H]1Oc2ccccc2C(=O)[C@]1(C)[N+](=O)[O-])C1CCCCC1 [Compound 27] | > 100 | –
5 | C[C@]1([N+](=O)[O-])C(=O)c2cc(F)ccc2O[C@@H]1CC(=O)NC12CC3CC(CC(C3)C1)C2 [Compound 36] | > 100 | IC50 (LNCaP cells): 4.4 µM; IC50 (22RV1 cells): 7.43 µM; times more potent than the positive compound cisplatin [1]: 2.3–19.4 times; percentage of G2/M phase cells (DU145 cells [2]): 0%; expression of PARP and CL.PARP [3]: promote the PARP to CL. PARP; migration rate in comparison with control (DU145 cells [4]): 23.94%; cell migration ability, wound healing (DU145 cells [5]): notably inhibited
6 | CCCCCCCCNC(=O)C[C@H]1Oc2ccccc2C(=O)[C@]1(C)[N+](=O)[O-] [Compound 17] | > 100 | –
7 | C[C@]1([N+](=O)[O-])C(=O)c2cc(Cl)ccc2O[C@@H]1CC(=O)NC12CC3CC(CC(C3)C1)C2 [Compound 37] | > 100 | –
8 | COc1ccc2c(c1)C(=O)[C@](C)([N+](=O)[O-])[C@@H](CC(=O)NC13CC4CC(CC(C4)C1)C3)O2 [Compound 40] | > 100 | –
9 | C#CCOC(=O)C[C@H]1Oc2ccccc2C(=O)[C@]1(C)[N+](=O)[O-] [Compound 6] | > 100 | –
10 | C[C@]1([N+](=O)[O-])C(=O)c2ccccc2O[C@@H]1CC(=O)NC1CCCC1 [Compound 29] | > 100 | –
11 | C[C@]1([N+](=O)[O-])C(=O)c2ccccc2O[C@@H]1CC(=O)NNc1nc2ccccc2s1 [Compound 26] | > 100 | –
12 | C[C@]1([N+](=O)[O-])C(=O)c2ccccc2O[C@@H]1CC(=O)Nc1ncccn1 [Compound 23] | > 100 | –
13 | C[C@]1([N+](=O)[O-])C(=O)c2c(F)cccc2O[C@@H]1CC(=O)NC12CC3CC(CC(C3)C1)C2 [Compound 41] | > 100 | –
14 | C[C@]1(N)C(=O)c2cc(F)ccc2O[C@@H]1CC(=O)NC12CC3CC(CC(C3)C1)C2 [Compound 44] | > 100 | –
15 | C[C@]1([N+](=O)[O-])C(=O)c2cccc(F)c2O[C@@H]1CC(=O)NC12CC3CC(CC(C3)C1)C2 [Compound 43] | > 100 | –
16 | C[C@]1([N+](=O)[O-])C(=O)c2ccccc2O[C@@H]1CC(=O)NCc1ccccc1 [Compound 21] | > 100 | –
17 | C[C@]1([N+](=O)[O-])C(=O)c2ccccc2O[C@@H]1CC(=O)Nc1nccs1 [Compound 22] | > 100 | –

Row | SMILES | IC50 (human fibroblasts (HAF)) [µM] | also measured
18 | C[C@]1([N+](=O)[O-])C(=O)c2ccccc2O[C@@H]1CC(=O)NCC1CCCCC1 [Compound 31] | > 100 | –
19 | C[C@]1([N+](=O)[O-])C(=O)c2cc(C(F)(F)F)ccc2O[C@@H]1CC(=O)NC12CC3CC(CC(C3)C1)C2 [Compound 35] | > 100 | –
20 | C[C@]1([N+](=O)[O-])C(=O)c2ccc(F)cc2O[C@@H]1CC(=O)NC12CC3CC(CC(C3)C1)C2 [Compound 42] | > 100 | –
21 | C[C@]1([N+](=O)[O-])C(=O)c2ccccc2O[C@@H]1CC(=O)NC12CC3CC(CC(C3)C1)C2 [Compound 19] | > 100 | more potent antiproliferative activity than cisplatin (DU145 cells [6]): 1.6 fold; more potent antiproliferative activity than cisplatin (PC3 cells): 5.9 fold
22 | C[C@]1([N+](=O)[O-])C(=O)c2ccccc2O[C@@H]1CC(=O)OCc1ccccc1 [Compound 10] | > 100 | –
23 | C#CCNC(=O)C[C@H]1Oc2ccccc2C(=O)[C@]1(C)[N+](=O)[O-] [Compound 14] | > 100 | –
24 | C[C@]1([N+](=O)[O-])C(=O)c2ccccc2O[C@@H]1CC(=O)NC1CCCCC1 [Compound 18] | > 100 | –
25 | CCCCNC(=O)C[C@H]1Oc2ccccc2C(=O)[C@]1(C)[N+](=O)[O-] [Compound 15] | > 100 | –
26 | CC[C@]1([N+](=O)[O-])C(=O)c2ccccc2O[C@@H]1CC(=O)NC12CC3CC(CC(C3)C1)C2 [Compound 33] | > 100 | –
27 | C[C@]1([N+](=O)[O-])C(=O)c2cc(Br)ccc2O[C@@H]1CC(=O)NC12CC3CC(CC(C3)C1)C2 [Compound 38] | 3.67 ± 0.56 | –
28 | C[C@]1([N+](=O)[O-])C(=O)c2ccccc2O[C@@H]1CC(=O)Nc1ccc2[nH]ccc2c1 [Compound 24] | > 100 | –
29 | CC(=O)O[C@@]12CO[C@@H]1C[C@H](O)[C@@]1(C)C(=O)[C@H](O)C3=C(C)[C@@H](OC(=O)[C@H](O)[C@@H](NC(=O)OC(C)(C)C)c4ccccc4)C[C@@](O)([C@@H](OC(=O)c4ccccc4)[C@H]21)C3(C)C [Docetaxel, reference compound] | 0.157 ± 0.031 | –
30 | CC12CC3CC(C)(C1)CC(NC(=O)C[C@H]1Oc4ccccc4C(=O)[C@]1(C)[N+](=O)[O-])(C3)C2 [Compound 32] | > 100 | –
31 | CC[C@]1([N+](=O)[O-])C(=O)c2ccccc2O[C@@H]1CC(=O)NC1CCCCC1 [Compound 34] | > 100 | –
32 | CCNC(=O)C[C@H]1Oc2ccccc2C(=O)[C@]1(C)[N+](=O)[O-] [Compound 13] | > 100 | –
33 | C[C@]1([N+](=O)[O-])C(=O)c2ccccc2O[C@@H]1CC(=O)Nc1ccccc1 [Compound 20] | > 100 | –
34 | C[C@]1([N+](=O)[O-])C(=O)c2ccccc2O[C@@H]1CC(N)=O [Compound 11] | > 100 | –
